Only some compounds are listed: those with a hit (about 5.4% of all), similar ones and a draw of the others.
aSyn UTR inh: MLPCN primary screen, SNCA 5' untranslated region. alpha-synuclein 5'UTR reporter, inhibitor activity. actives 0.82% (n = 300,000). AID 1813. inhibition, % (tested at 7.5 µM); in the data active = inhibition above about 60%; inconclusive = no clear call, values can overlap the other calls;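 note: H4 neuroglioblastoma cells stably carrying SNCA 5'UTR luciferase fusion; 0% = DMSO wells and 100% = positive control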
SKKanGAS inh: inhibitors of SKKanGAS S. pyogenes growth in kanamycin (SK-promoter or general growth effect) | inhibition, % at 7.5 µM | AID 1662 | actives 1.3% (n = 300,000) | BacTiter-Glo, 6 h;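 active = mean replicate score, as percent of positive control median, at least 50; inconclusive = mean below 50 but one replicate at or above 50; inactive = mean and every replicate below 50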;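 note: strain carries kanamycin resistance gene driven by streptokinase promoter and grows in 40 µg/ml kanamycin; loss of luminescence reflects streptokinase promoter inhibition or plain growth inhibition; 0% = median of DMSO wells and 100% = positive control at its reference dose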
CSC inhib: blocks cancer stem cells; cancer stem cell-like cells viability, luminescence; AID 2717; actives 1.1% (n = 300,000); inhibition, % at 7.5 µM; in the data active = inhibition above about 75%; inconclusive = no clear call, values can overlap the other calls; tested in HMLE shEcad cells
Mdm2-MdmX inh: inhibitors of human Mdm2/MdmX interaction. O15151+Q00987. actives 3% (n = 330,000). inhibition, % at 8 µM. SaOS-2 split-luciferase Mdm2/MdmX complementation, luminescence. AID 485346;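 active = inhibition of at least 50% at 8 µM in the primary screen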
Target sequence (O15151 whole entry, looked up): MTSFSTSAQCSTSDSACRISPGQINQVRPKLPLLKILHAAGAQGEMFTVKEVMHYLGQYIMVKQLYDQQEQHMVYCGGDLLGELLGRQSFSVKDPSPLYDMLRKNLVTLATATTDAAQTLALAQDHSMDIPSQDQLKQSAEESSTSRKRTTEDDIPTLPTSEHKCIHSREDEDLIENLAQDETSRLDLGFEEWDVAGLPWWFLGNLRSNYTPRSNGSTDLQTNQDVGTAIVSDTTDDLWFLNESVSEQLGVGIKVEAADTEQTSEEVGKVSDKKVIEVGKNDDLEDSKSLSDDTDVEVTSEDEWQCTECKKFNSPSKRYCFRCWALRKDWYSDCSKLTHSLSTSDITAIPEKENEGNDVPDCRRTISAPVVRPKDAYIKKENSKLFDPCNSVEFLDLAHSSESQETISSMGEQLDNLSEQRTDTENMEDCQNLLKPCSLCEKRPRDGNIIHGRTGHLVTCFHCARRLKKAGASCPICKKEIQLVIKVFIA
Target sequence (Q00987 whole entry, looked up): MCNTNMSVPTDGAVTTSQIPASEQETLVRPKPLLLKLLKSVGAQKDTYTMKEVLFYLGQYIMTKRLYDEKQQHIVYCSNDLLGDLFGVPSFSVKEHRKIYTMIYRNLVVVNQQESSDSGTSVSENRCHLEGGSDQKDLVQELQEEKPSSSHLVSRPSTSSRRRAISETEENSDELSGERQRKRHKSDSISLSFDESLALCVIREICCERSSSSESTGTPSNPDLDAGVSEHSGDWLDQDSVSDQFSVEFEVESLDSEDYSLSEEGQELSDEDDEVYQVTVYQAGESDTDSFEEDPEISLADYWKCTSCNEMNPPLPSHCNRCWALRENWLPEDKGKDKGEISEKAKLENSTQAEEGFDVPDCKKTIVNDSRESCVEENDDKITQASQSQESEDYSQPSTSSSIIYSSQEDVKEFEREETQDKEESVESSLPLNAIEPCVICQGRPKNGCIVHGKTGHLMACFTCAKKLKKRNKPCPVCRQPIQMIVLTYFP
T cruzi repl: blocks replication of Trypanosoma cruzi; actives 1.4% (n = 300,000); T. cruzi beta-gal in NIH3T3, luminescence, 90 h; inhibition, % (no concentration beside the values);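 active = mean inhibition across valid replicates above about 55%, limit read from the data; inconclusive = mean below that limit but half or more replicates reach it; inactive = mean below it, under half of replicates reach it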;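 note: signal also drops with host cell toxicity which is not excluded here; 0% = plate median of DMSO wells and 100% = zero luminescence signal; higher percent means less beta-gal luminescence so fewer parasites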
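System – NIH/3T3 host cells with β-galactosidase reporter T. cruzi · Doses – single 50 nL compound addition per well in DMSO · Reagent – 5000 T. cruzi trypomastigotes/well · Medium – Low-serum DMEM with 2% FBS · Timing – ≥90 h infection period, 3 h prior cell attachment · Evaluation – parasite load inhibition, % · Technique – GalScreen luminescence, 60 min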
Mdm2-MdmX conf: confirmation of human Mdm2/MdmX interaction inhibitors; shares compounds with Mdm2-MdmX inh; Mdm2-MdmX binding, luminescent assay; inhibition, % at 8 µM; actives 55% (n = 10,000); AID 489028; in the data active = inhibition above about 40%
FLuc counter: full-length luciferase inhibition in Mdm2/MdmX counter-screen; actives 77% (n = 6,200); shares compounds with Mdm2-MdmX inh; SaOS-2 full-length luciferase counterscreen, luminescence; inhibition, % at 8 µM;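 active = mean inhibition at 8 µM reaching about 37%, which flags the compound as non-specific, limit read from the data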;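 note: p53-null SaOS-2 cells with luciferase driven by a doxycycline-inducible promoter; compound on cells about two nights before reading with doxycycline added after day one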
Starred values were filed as active, the others as inactive; ? = inconclusive; . = no result given.

SMILES	aSyn UTR inh	SKKanGAS inh	CSC inhib	Mdm2-MdmX inh	T cruzi repl	Mdm2-MdmX conf	others
COc1cc(OC)cc(C(=O)Nc2nc(-c3ccccc3)c(-c3ccccc3)o2)c1	44	90*	24	56*	29	36
COc1ccc(-n2c(C)cc(C(=O)CN3C(=O)c4ccccc4C3=O)c2C)cc1	-15	6	20	-12	1	.
O=C(Nc1ccccc1)Nc1nnc(CSCc2ccccc2Cl)s1	26	16	.	85*	25	47*	FLuc counter=66*
c1ccc(-c2nc(N3CCCCCC3)c3ccccc3n2)nc1	26	109*	-4	84*	63*	86*	FLuc counter=21
COc1ccc(-n2nnnc2SCC(=O)NC(=O)Nc2ccc3c(c2)OCCO3)cc1	.	.	4	-45	.	.
CC(C)(C)[C@H]1CCC(=O)N([C@H](CSc2ccc(Br)cc2)Cc2ccccc2)CC1	.	.	2	38	.	.
COc1cccc(C(=O)OCCN2CCOCC2)c1	-9	0	-14	-28	-7	.
Nc1cc(=O)[nH]c(SCC(=O)Nc2cccc(S(=O)(=O)N3CCCCC3)c2)n1	.	.	-1	21	.	.
CCCNC(=O)c1cccc(C(F)(F)F)c1	8	-7	-7	13	-43	.
O=C(Oc1c(Cl)cc(Cl)c2cccnc12)c1cccs1	17	92*	121*	76*	75*	57*	FLuc counter=32
CCN(CC)CCCN(Cc1cc2ccc(C)c(C)c2[nH]c1=O)C(=O)NC1CCCCC1	-18	3	4	61*	14	50*	FLuc counter=74*
Cc1c(C(=O)Nc2ccc(Cl)cc2)c2ccccn2c1C(=O)c1ccccc1	-15	-1	.	59*	11	0
Cc1cccc(CC(=O)NCCS(=O)(=O)N2CCN(c3cccc(Cl)c3)CC2)c1	-9	-6	-9	22	-3	.
CCc1ccccc1NC(=S)/N=C(\N)Nc1nc(C)c2cc(C)ccc2n1	42	-6	-26	67*	36	52*	FLuc counter=70*
CCN(C(=O)CCc1nnc2ccc(NCc3ccco3)nn12)c1ccccc1	26	-1	-6	18	1	.
O=C(Nc1ccccc1C(=O)NC1CC1)c1ccc([N+](=O)[O-])o1	.	.	.	26	.	.
C/C(=N\OC(=O)c1ccc(C)cc1)c1c(C)nc2cc(C)ccn12	-11	2	1	19	-21	.
O=C(Nc1ccc(-c2ccccc2)cc1)c1ccccc1	3	1	-9	24	-4	.
Nc1[nH]n2c(=O)cc(-c3ccccc3)nc2c1N=Nc1ccccc1	68*	104*	92*	58*	25	47*	FLuc counter=43*
O=c1[nH]c(-c2ccccn2)nc2ccccc12	-96	4	8	-12	-13	.
COc1ccccc1C(=O)NC(=O)COC(=O)CNC(=O)c1ccc(Cl)c([N+](=O)[O-])c1	-10	16	-1	12	-7	.
Fc1ccc(/C=C2\CCCC3=C2Nc2ncnn2C3c2ccc(F)cc2)cc1 (stereo not given)	11	64*	-1	99*	23	47*	FLuc counter=1
COc1ccc(C(=O)N2N=C(c3cccs3)CC2c2ccccc2O)cc1 (stereo not given)	4	-3	13	10	12	.
COc1ccc(OC)c(C(=O)/C=C/c2ccccc2C(F)(F)F)c1	-198	15	99*	89*	34	65*	FLuc counter=21
COc1ccc(CN2C(=O)COc3ccccc32)cc1	4	0	4	9	-1	.
CCC(=O)N1CCN(c2ccccc2NC(=O)c2ccc([N+](=O)[O-])o2)CC1	-49	2	-9	39	23	.
CC(=O)Nc1nc(C)c(-c2csc(Nc3cccc(C(C)=O)c3)n2)s1	26	34	-7	82*	-11	46*	FLuc counter=41*

Source: PubChem (several laboratories)
